The values below come from ChEMBL document CHEMBL4152296, “Synthesis, biological evaluation and molecular modeling of novel azaspiro dihydrotriazines as influenza virus inhibitors targeting the host factor dihydrofolate reductase (DHFR)” (Eur J Med Chem, 2018).

pEC50: −log10 of the molar value. Active and inactive are the calls of the source. The calls are words filed in the database; no cut-off is given here.

Data set [1] concerns Mammalian orthoreovirus 1. The data set can be described thus: Antiviral activity against Reovirus-1 infected in African green monkey Vero cells assessed as inhibition of virus-induced cytopathic effect after 3 to 6 days by MTS assay. It counts as functional, organism-based. (In general: Damage to the host cells serves as the signal in cytopathic effect assays.)
Data set [2] relates to Respiratory syncytial virus. The data set can be described thus: Antiviral activity against Respiratory syncytial virus Long infected in human HeLa cells assessed as inhibition of virus-induced cytopathic effect after 3 to 6 days by MTS based microscopy. Type of data set: functional, organism-based.
Data set [3] deals with Vesicular stomatitis virus. The data set can be described thus: Antiviral activity against Vesicular stomatitis virus infected in human HEL299 cells assessed as inhibition of virus-induced cytopathic effect after 3 to 6 days by MTS assay. Type of data set: functional, organism-based.
The next data set concerns Vaccinia virus. The data set is described as follows: Antiviral activity against Vaccinia virus infected in human HEL299 cells assessed as inhibition of virus-induced cytopathic effect after 3 to 6 days by MTS assay. It counts as functional, organism-based. To be noted: Orthopoxvirus vaccinia.
A further data set relates to Human coronavirus 229E. The data set can be described thus: Antiviral activity against Human coronavirus 229E infected in human HEL299 cells assessed as inhibition of virus-induced cytopathic effect after 3 to 6 days by MTS assay. It counts as functional, organism-based.
The next data set relates to Influenza A virus. The data set can be described thus: Antiviral activity against Influenza A virus (A/Puerto Rico/8/34(H1N1)) infected in MDCK cells assessed as protection against virus-induced reduction in cell viability after 3 to 6 days by MTS assay. It counts as functional, organism-based. To be noted: A/Puerto Rico/8/1934(H1N1). In outline: (§1)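 MDCK cells seeded at 9000/well and infected one day later (semiconfluent) with 100 CCID50 virus. Medium was FCS-free Ultra MDCK with 2 μg/mL TPCK-trypsin. Serial five-fold compound dilutions (top 100 μM) were added with the virus, followed by 3–6 days at 35 °C. MTS read-out gave % protection versus virus and mock controls. EC50 was interpolated from semi-log curves; mean of two or three experiments.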

The subject of a further data set is Punta Toro virus. The data set is described as follows: Antiviral activity against Punta Toro virus infected in African green monkey Vero cells assessed as inhibition of virus-induced cytopathic effect after 3 to 6 days by MTS assay. It counts as functional, organism-based.
For a further data set, the system named is Vero. The data set is described as follows: Cytotoxicity against African green monkey Vero cells assessed as reduction in cell viability measured after 3 to 6 days by MTS assay. To be noted: chlorocebus sabaeus. Type of data set: cell-based. For orientation: Tetrazolium assays rely on reduction of a dye to a coloured formazan, in cell work by metabolically active cells.

The next data set deals with Influenza B virus. The data set can be described thus: Antiviral activity against Influenza B virus B/Ned/537/05 infected in MDCK cells assessed as protection against virus-induced reduction in cell viability after 3 to 6 days by MTS assay. It counts as functional, organism-based. Particulars: B/Ned/537/05, MDCK. In outline:
as §1

Data set [4] is described as follows: Cytotoxicity against MDCK cells assessed as alterations in normal cell morphology measured after 3 to 6 days by microscopic analysis. Type of data set: cell-based, Canis lupus familiaris. To be noted: dog. In outline: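 Uninfected MDCK cultures in FCS-free Ultra MDCK medium with trypsin received five-fold compound dilutions (up to […]) for 3–6 days at 35 °C. Microscopy scored morphology, and MCC was taken as the lowest concentration causing minimal rounding, shrinking or lysis.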

Data set [5] relates to Human immunodeficiency virus. The data set is described as follows: Antiviral activity against HIV. It counts as functional, organism-based.
The next data set has as its system Human alphaherpesvirus 1. The data set is described as follows: Antiviral activity against Herpes simplex virus type 1 infected in human HEL299 cells assessed as inhibition of virus-induced cytopathic effect after 3 to 6 days by MTS assay. It counts as functional, organism-based.
Another data set concerns Human alphaherpesvirus 2. The data set is described as follows: Antiviral activity against Herpes simplex virus type 2 infected in human HEL299 cells assessed as inhibition of virus-induced cytopathic effect after 3 to 6 days by MTS assay. Type of data set: functional, organism-based.
For another data set, the system named is Coxsackievirus B4. The data set can be described thus: Antiviral activity against Coxsackie B4 virus infected in human HeLa cells assessed as inhibition of virus-induced cytopathic effect after 3 to 6 days by MTS assay. Type of data set: functional, organism-based.
Another data set relates to Yellow fever virus. The data set is described as follows: Antiviral activity against Yellow fever virus infected in African green monkey Vero cells assessed as inhibition of virus-induced cytopathic effect after 3 to 6 days by MTS assay. It counts as functional, organism-based.
For another data set, the system named is Sindbis virus. The data set can be described thus: Antiviral activity against Sindbis virus infected in African green monkey Vero cells assessed as inhibition of virus-induced cytopathic effect after 3 to 6 days by MTS assay. Type of data set: functional, organism-based.
The next data set has as its system Human adenovirus 2. The data set is described as follows: Antiviral activity against Human adenovirus type 2 infected in human HEL299 cells assessed as inhibition of virus-induced cytopathic effect after 3 to 6 days by MTS assay. It counts as functional, organism-based.
Data set [6] is described as follows: Cytotoxicity against human HeLa cells assessed as alterations in normal cell morphology measured after 3 to 6 days by microscopic analysis. It counts as cell-based. In outline: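 Mock-infected HeLa cultures in 2% FCS medium received serial five-fold dilutions […] for 3–6 days at 37 °C. MCC was the lowest concentration giving microscopically visible minimal change in cell morphology (rounding, shrinking, lysis).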

A further data set deals with MDCK. The data set is described as follows: Cytotoxicity against MDCK cells assessed as reduction in cell viability measured after 3 to 6 days by MTS assay. It counts as cell-based, Canis lupus familiaris. Particulars: dog. In outline: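 Mock-infected MDCK plates were run in parallel (FCS-free Ultra MDCK medium with TPCK-trypsin) with serial five-fold dilutions up to […], 35 °C for 3–6 days. CC50 was interpolated from semi-log dose-response curves; mean of two or three experiments.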

A further data set relates to Human respirovirus 3. The data set can be described thus: Antiviral activity against Parainfluenza virus 3 infected in African green monkey Vero cells assessed as inhibition of virus-induced cytopathic effect after 3 to 6 days by MTS assay. It counts as functional, organism-based.

As a reminder, the pEC50 is −log10 of the EC50, conventionally taken in molar units. Broadly, the CC50 is the concentration that lowers cell viability or growth by half. Take `CCCN1C(N)=NC(N)=NC12CCN(C(=O)C1CC1)CC2`: the result (in data set [1]; in data set [3]; with Vaccinia virus; in the data set on Human coronavirus 229E; in the data set with Punta Toro virus; in [5]) was inactive. The outcome in the data set on Human alphaherpesvirus 1, in the data set with Human alphaherpesvirus 2, in the data set with Coxsackievirus B4, with Yellow fever virus, in the data set with Sindbis virus and in the data set on Human adenovirus 2 was inactive. Moreover, the outcome in the data set with Human respirovirus 3 was inactive. For the same compound, the pEC50 (in [2]; with Influenza A virus; in the data set on Influenza B virus) was under 4.00 each time. For the same compound, the Activity entry in the data set with Vero was “Non-Toxic”. Further, the MCC in data set [4] and in data set [6] was over 100 µM throughout. The 50% cytotoxic concentration (CC50) in the data set on MDCK was over 100 µM.
On to `Cl.NC1=NC2(CCCN(Cc3ccccc3)C2)N(c2ccccc2)C(N)=N1` (stereo unspecified), for which the outcome (in data set [1]; in [3]; with Vaccinia virus; in the data set with Human coronavirus 229E; in the data set on Punta Toro virus; in data set [5]) was inactive. Also, the result with Human alphaherpesvirus 1, in the data set on Human alphaherpesvirus 2, in the data set on Coxsackievirus B4, with Yellow fever virus, in the data set with Sindbis virus and in the data set on Human adenovirus 2 was inactive. Besides, the outcome in the data set with Human respirovirus 3 was inactive. In addition, the pEC50 (in data set [2]; in the data set on Influenza A virus; in the data set on Influenza B virus) was under 4.00 throughout. The Activity result with Vero is “Non-Toxic”. Also, the MCC in [4] and in data set [6] was over 100 µM throughout. Besides, in the data set with MDCK, the 50% cytotoxic concentration (CC50) was over 100 µM.
For `CCCN1C(N)=NC(N)=NC12CCN(C(=O)c1c(C)noc1C)CC2`, the result (in data set [1]; in data set [3]; with Vaccinia virus; with Human coronavirus 229E; with Punta Toro virus; in data set [5]) was inactive. The result in the data set on Human alphaherpesvirus 1, in the data set with Human alphaherpesvirus 2, in the data set on Coxsackievirus B4, in the data set with Yellow fever virus, with Sindbis virus and in the data set on Human adenovirus 2 was inactive. Besides, in the data set on Human respirovirus 3, the result was inactive. For the same compound, the negative logarithm of the EC50 (pEC50) (in data set [2]; with Influenza A virus; in the data set with Influenza B virus) was under 4.00 throughout. In addition, in the data set on Vero, the Activity result was “Non-Toxic”. The MCC in [4] and in data set [6] was over 100 µM each time. The CC50 in the data set on MDCK was over 100 µM.
Consider `NC1=NC2(CCN(C(=O)c3ccc4ccccc4c3)CC2)N(c2cccc(Cl)c2)C(N)=N1`, for which the outcome (in data set [1]; in [3]; in the data set on Vaccinia virus; in the data set on Human coronavirus 229E; with Punta Toro virus; in data set [5]) was inactive. In addition, the outcome in the data set with Human alphaherpesvirus 1, with Human alphaherpesvirus 2, in the data set with Coxsackievirus B4, with Yellow fever virus, in the data set with Sindbis virus and in the data set with Human adenovirus 2 was inactive. The outcome in the data set with Human respirovirus 3 was inactive. Further, the results for the pEC50 (in [2]; with Influenza A virus; in the data set with Influenza B virus) were under 4.00, 4.55 and 5.40, respectively. In the data set on Vero, the Activity result was “Non-Toxic”. Further, the values for the MCC in data set [4] and in [6] were at least 4 µM and at least 100 µM, respectively. In the data set on MDCK, the CC50 is over 100 µM.
For the compound `COCCN1C(N)=NC(N)=NC12CCN(S(=O)(=O)c1ccccc1)CC2`, the result (in data set [1]; in data set [3]; with Vaccinia virus; with Human coronavirus 229E; in the data set with Punta Toro virus; in data set [5]) was inactive. For the same compound, the outcome in the data set on Human alphaherpesvirus 1, in the data set on Human alphaherpesvirus 2, in the data set with Coxsackievirus B4, with Yellow fever virus, with Sindbis virus and with Human adenovirus 2 was inactive. Further, the result with Human respirovirus 3 was inactive. The pEC50 (in data set [2]; with Influenza A virus; in the data set on Influenza B virus) was under 4.00 each time. Besides, in the data set with Vero, the Activity result was “Non-Toxic”. In addition, the MCC in data set [4] and in [6] was over 100 µM in each case. For the same compound, the half-maximal cytotoxic concentration (CC50) in the data set with MDCK was over 100 µM.
For `COCCN1C(N)=NC(N)=NC12CCN(C(=O)NC1CCC(C)CC1)CC2` (stereo unspecified), the result (in [1]; in data set [3]; with Vaccinia virus; with Human coronavirus 229E; with Punta Toro virus; in [5]) was inactive. In addition, the outcome in the data set on Human alphaherpesvirus 1, in the data set with Human alphaherpesvirus 2, in the data set on Coxsackievirus B4, in the data set on Yellow fever virus, with Sindbis virus and in the data set on Human adenovirus 2 was inactive. For the same compound, in the data set on Human respirovirus 3, the result was inactive. Further, the pEC50 (in data set [2]; with Influenza A virus; in the data set with Influenza B virus) was under 4.00 in each case. Besides, the Activity entry in the data set with Vero is given as “Non-Toxic”. Also, the MCC in data set [4] and in data set [6] was over 100 µM throughout. Besides, in the data set on MDCK, the CC50 is over 100 µM.
Regarding `CC(N)C12CC3CC(CC(C3)C1)C2` (stereo unspecified) [RIMANTADINE], the results for the pEC50 with Influenza A virus and in the data set with Influenza B virus were 4.55 and under 3.30, respectively. Moreover, the MCC in data set [4] was at least 500 µM. Besides, the CC50 with MDCK was over 500 µM.
For `NC(=O)c1ncn([C@@H]2O[C@H](CO)[C@@H](O)[C@H]2O)n1` [RIBAVIRIN], the pEC50 in the data set with Influenza A virus is 4.96; with Influenza B virus it was 5.49. Also, the MCC was at least 20 µM in data set [4] and over 250 µM in [6].
With `NC12CC3CC(CC(C3)C1)C2` [AMANTADINE], the negative logarithm of the EC50 (pEC50) in the data set on Influenza A virus was 4.59; with Influenza B virus, under 3.30. The MCC in [4] is over 500 µM. Besides, the half-maximal cytotoxic concentration (CC50) in the data set on MDCK is over 500 µM.
With `CC(=O)N[C@H]1[C@H]([C@H](O)[C@H](O)CO)OC(C(=O)O)=C[C@@H]1N=C(N)N` [ZANAMIVIR], the figures for the pEC50 in the data set with Influenza A virus and with Influenza B virus were 5.89 and 6.85, respectively. In addition, the MCC in data set [4] was over 100 µM. Moreover, the half-maximal cytotoxic concentration (CC50) in the data set on MDCK is over 100 µM.
